Assay results taken from ChEMBL document CHEMBL3393048, “Discovery of potent cytotoxic ortho-aryl chalcones as new scaffold targeting tubulin and mitosis with affinity-based fluorescence” (J Med Chem, 2014).
Activity calls are given as the source filed them. The calls are words filed in the database; no cut-off is given here.

How the values were obtained:
[1] = test system: MCF7; assay: Drug resistance index, ratio of IC50 for doxorubicin-resistant human MCF7 cells to IC50 for human MCF7 cells; format: functional
Procedure, shortened: (§1)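 Drug resistance index = IC50 in the resistant line / IC50 in its parental line. […] Pairs: A549/CDDP vs A549, MCF-7/DOX vs MCF-7, A2780/TAX vs A2780, HCT-8/VCT vs HCT-8.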

[2] = test system: HepG2; assay: Antiproliferative activity against human HepG2 cells after 48 hrs by SRB method; format: functional, cell-based; conditions: HepG2, 48 h
Procedure, shortened: (§2)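 SRB assay. Cells in DMEM high glucose with 10% FBS were seeded at 5000/well and grown 24 h; a day-0 plate was fixed at that point. Compounds were added in triplicate for 48 h. IC50 came from nonlinear regression of dose–response curves from at least two independent experiments.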

[3] = Antiproliferative activity against vincristine-resistant human HCT8 cells after 48 hrs by SRB method; format: functional, cell-based; conditions: HCT-8, 48 h
Procedure, shortened: (§3)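 SRB assay. Cells in DMEM high glucose with 10% FBS were seeded at 5000/well and grown 24 h; a day-0 plate was fixed at that point. Compounds were added in triplicate for 48 h. Cells were fixed with TCA at 4 °C for 1 h, stained with 0.4% SRB, and the dye was solubilized in 10 mM Tris pH 10.4. OD was read at 515 nm with day-0 OD subtracted. IC50 came from nonlinear regression of dose–response curves from at least two independent experiments.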

[4] = target: Tubulin; assay: Inhibition of tubulin polymerization (unknown origin) by DAPI staining-based fluorescence microscopy; format: protein-complex assay, Homo sapiens
Procedure, shortened: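 Purified tubulin (99% pure; 20 μM as supplied) mixed with compound in general tubulin buffer (80 mM PIPES pH 6.9, 2.0 mM MgCl₂, 0.5 mM EGTA) with 1 mM GTP, 20% glycerol and DAPI reporter. Polymerization tracked kinetically at 37 °C as fluorescence rise (ex 360, em 450 nm). Duplicate wells per concentration. IC50 from at least two independent experiments.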

[5] = test system: MCF7; assay: Antiproliferative activity against human MCF7 cells after 48 hrs by SRB method; format: functional, cell-based; conditions: MCF7, 48 h; procedure, shortened: as §2
[6] = Antiproliferative activity against human HCT8 cells after 48 hrs by SRB method; format: functional, cell-based; conditions: HCT-8, 48 h; procedure, shortened: as §2
[7] = test system: MCF7; assay: Antiproliferative activity against doxorubicin-resistant human MCF7 cells after 48 hrs by SRB method; format: functional, cell-based; conditions: MCF7, 48 h; procedure, shortened: as §2
[8] = test system: A2780; assay: Antiproliferative activity against human A2780 cells after 48 hrs by SRB method; format: functional, cell-based; conditions: A2780, 48 h; procedure, shortened: as §2
[9] = Drug resistance index, ratio of IC50 for vincristine-resistant human HCT8 cells to IC50 for human HCT8 cells; format: functional, HCT-8; procedure, shortened: as §1
[10] = Antiproliferative activity against human CNE2 cells after 48 hrs by SRB method; format: functional, cell-based; conditions: CNE-2, 48 h; procedure, shortened: as §2
[11] = test system: A549; assay: Cell cycle arrest in human A549 cells assessed as accumulation at G2/M phase at 7.81 to 250 nM after 24 hrs by Hoechst 33342 staining-based ArrayScanVTI analysis; format: functional
Procedure, shortened: (§4)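 A549 cells were seeded at 5000/well, cultured overnight, then treated 24 h over a 7.81–250 concentration series. Cells were fixed in prewarmed paraformaldehyde 10 min, permeabilized with Triton X-100, and nuclei stained with Hoechst 33342. Imaging was by ArrayScan VTI high-content analysis. Phase percentage = cells within a gated fluorescence intensity / total cells counted.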

[12] = test system: A549; assay: Cell cycle arrest in human A549 cells assessed as accumulation at G2/M phase at 125 nM after 24 hrs by Hoechst 33342 staining-based ArrayScanVTI analysis; format: functional; procedure, shortened: as §4
[13] = test system: A549; assay: Antiproliferative activity against cis-platinum-resistant human A549 cells after 48 hrs by SRB method; format: functional, cell-based; conditions: A549, 48 h; procedure, shortened: as §3
[14] = test system: SW480; assay: Antiproliferative activity against human SW480 cells after 48 hrs by SRB method; format: functional, cell-based; conditions: SW480, 48 h; procedure, shortened: as §2
[15] = test system: A2780; assay: Antiproliferative activity against taxol-resistant human A2780 cells after 48 hrs by SRB method; format: functional, cell-based; conditions: A2780, 48 h; procedure, shortened: as §2
[16] = test system: A2780; assay: Drug resistance index, ratio of IC50 for taxol-resistant human A2780 cells to IC50 for human A2780 cells; format: functional; procedure, shortened: as §1
[17] = test system: A549; assay: Drug resistance index, ratio of IC50 for cis-platinum-resistant human A549 cells to IC50 for human A549 cells; format: functional; procedure, shortened: as §1
[18] = test system: A549; assay: Antiproliferative activity against human A549 cells after 48 hrs by SRB method; format: functional, cell-based; conditions: A549, 48 h; procedure, shortened: as §3
[19] = target: T1, Tubulin (Homo sapiens) (UniProt P68371+Q9H4B7+P0DPH7+P68366+Q13509+Q71U36+P04350+Q3ZCM7+P07437+P68363+Q9BQE3+Q6PEY2+Q13885+Q9BVA1+Q9BUF5); assay: Displacement of (E)-3-(4-(Dimethylamino)phenyl)-1-(4'-fluoro[1,1'-biphenyl]-2-yl)prop-2-en-1-one from tubulin (unknown origin) by fluorescence assay; format: protein-complex assay
Procedure, shortened: (§5)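 Competition assay. Tubulin (4 μM) and probe (8 μM) in general tubulin buffer at 37 °C were incubated until fluorescence plateaued (about 30 min; excitation 430, emission 510 nm). Competitors were then added at 0–80 μM and kinetics recorded at 37 °C. The stable F/F0 ratio was plotted against competitor concentration and fitted.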

[20] = test system: A549; assay: Induction of apoptosis in human A549 cells assessed as early apoptotic cells at 0.25 uM after 48 hrs by Annexin V-FITC/propidium iodide staining-based flow cytometry (reference value: 0.47%); format: functional
[21] = test system: A549; assay: Cell cycle arrest in human A549 cells assessed as accumulation at G2/M phase at 31.25 nM after 24 hrs by Hoechst 33342 staining-based ArrayScanVTI analysis; format: functional
[22] = test system: A549; assay: Induction of apoptosis in human A549 cells assessed as viable cells at 0.25 uM after 48 hrs by Annexin V-FITC/propidium iodide staining-based flow cytometry (reference value: 99.37%); format: functional; conditions: A549, 48 h, read-out: Activity
[23] = test system: A549; assay: Induction of apoptosis in human A549 cells assessed as late apoptotic cells at 0.25 uM after 48 hrs by Annexin V-FITC/propidium iodide staining-based flow cytometry (reference value: 0.10%); format: functional
[24] = test system: A549; assay: Induction of apoptosis in human A549 cells assessed as necrotic cells at 0.25 uM after 48 hrs by Annexin V-FITC/propidium iodide staining-based flow cytometry (reference value: 0.06%); format: functional
[25] = test system: A549; assay: Antitumor activity against human A549 cells xenografted in BALB/c nude mouse assessed as reduction in tumor volume at 2 mg/kg, ip administered every other day for 2 weeks (reference value: 1806.9 mm'3); format: functional; conditions: route intraperitoneal
[26] = test system: Mus musculus; assay: Toxicity in BALB/c nude mouse xenografted with human A549 cells assessed as body weight at 2 mg/kg, ip administered every other day for 2 weeks; format: organism-based; design: dose 2 mg/kg, route intraperitoneal; conditions: in vivo, 336 h
Procedure, shortened: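 Female BALB/c nude mice, 5 weeks old, given 1 × 10⁷ A549 cells subcutaneously in the right flank. At about 100 mm³ tumor volume, randomized into groups of eight. Dosed ip at 2 mg/kg every other day for 2 weeks. Controls received normal saline with 0.5% DMSO and 5% Kolliphor HS 15. Body weight monitored throughout.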

[27] = test system: A549; assay: Antimitotic activity in human A549 cells assessed as multipolarization of spindle at 31 nM incubated for 24 hrs followed by cold treatment for 1 hr measured after 15 mins warm up by DAPI staining-based immunofluorescence microscopy; format: functional, cell-based
Procedure, shortened: (§6)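 A549 cells, 6 × 10⁴ per confocal dish, grown 24 h, then exposed 24 h (vehicle 0.5% DMSO, 37 °C). Dishes were held on ice 1 h to depolymerize microtubules, then rewarmed at 37 °C for 0, 5, 10 or 15 min. Cells were fixed in prewarmed paraformaldehyde 15 min and permeabilized with Triton X-100. […] Imaged by confocal microscopy.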

[28] = test system: A549; assay: Antimitotic activity in human A549 cells assessed as disorganized mitosis at 31 nM incubated for 24 hrs followed by cold treatment for 1 hr measured after 15 mins warm up by DAPI staining-based immunofluorescence microscopy; format: functional, cell-based; procedure, shortened: as §6
[29] = target: T1, Tubulin (Homo sapiens); assay: Binding affinity to tubulin (unknown origin) after 30 mins by fluorescence assay; format: protein-complex assay
Procedure, shortened: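 Intrinsic fluorescence on tubulin binding. Compounds were mixed with tubulin (4 μM or 8 μM) in general tubulin buffer and incubated 30 min. Readings were excitation 430/emission 510 nm or excitation 365/emission 465 nm, with kinetic reads from mixing. ΔF = stable emission minus tubulin-only fluorescence. Optimal wavelengths were set by wavelength scanning.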

[30] = test system: A549; assay: Antitumor activity against human A549 cells xenografted in BALB/c nude mouse assessed as reduction in tumor weight at 2 mg/kg, ip administered every other day for 2 weeks (reference value: 1.446 gm); format: functional; conditions: route intraperitoneal
[31] = target: T1, Tubulin (Homo sapiens); assay: Displacement of (E)-3-(4-(Dimethylamino)phenyl)-1-(4'-fluoro[1,1'-biphenyl]-2-yl)prop-2-en-1-one from tubulin (unknown origin) at 2 uM by fluorescence assay; format: protein-complex assay; procedure, shortened: as §5
[32] = test system: A549; assay: Antimitotic activity in human A549 cells assessed as inhibition of microtubule reassembly in mitotic cells at 31 nM incubated for 24 hrs followed by cold treatment for 1 hr measured after 15 mins warm up by DAPI staining-based immunofluorescence microscopy; format: functional, cell-based; procedure, shortened: as §6
[33] = test system: A549; assay: Induction of microtubule disruption in human A549 cells assessed as multinucleation at 31 nM after 24 hrs by DAPI staining-based immunofluorescence microscopy; format: cell-based
[34] = test system: A549; assay: Antimitotic activity in human A549 cells assessed as multinucleation at 31 nM incubated for 24 hrs followed by cold treatment for 1 hr measured after 15 mins warm up by DAPI staining-based immunofluorescence microscopy; format: functional, cell-based; procedure, shortened: as §6
[35] = target: T1, Tubulin (Homo sapiens); assay: Binding affinity to tubulin (unknown origin) by fluorescence assay in presence of DTNB; format: protein-complex assay
[36] = test system: A549; assay: Induction of microtubule disruption in human A549 cells assessed as massive and dotted microtubule disorder formation at 31 nM after 24 hrs by DAPI staining-based immunofluorescence microscopy; format: cell-based
[37] = test system: A549; assay: Antimitotic activity in human A549 cells assessed as inhibition of microtubule reassembly in interphase cells at 31 nM incubated for 24 hrs followed by cold treatment for 1 hr measured after 15 mins warm up by DAPI staining-based immunofluorescence microscopy; format: functional, cell-based; procedure, shortened: as §6
[38] = test system: A549; assay: Induction of microtubule disruption in human A549 cells assessed as multipolarization of spindle at 31 nM after 24 hrs by DAPI staining-based immunofluorescence microscopy; format: cell-based

Compound	Ratio IC50 [1]	IC50 [2]	IC50 [3]	IC50 [4]	IC50 [5]	IC50 [6]	IC50 [7]	IC50 [8]	Ratio IC50 [9]	IC50 [10]	Activity [11]	IC50 [13]	IC50 [14]	IC50 [15]	Ratio IC50 [16]	Ratio IC50 [17]	IC50 [18]	Activity [21]	also measured
COc1ccc(/C=C/C(=O)c2ccccc2-c2ccc(F)cc2)cc1	0.29	93 nM	230 nM	1800 nM	670 nM	220 nM	120 nM	170 nM	1	53 nM	Active	210 nM	61 nM	690 nM	4.1	1.1	140 nM	–	Activity [12]: Active
CC[C@]1(O)C[C@H]2CN(CCc3c([nH]c4ccccc34)[C@@](C(=O)OC)(c3cc4c(cc3OC)N(C=O)[C@H]3[C@@](O)(C(=O)OC)[C@H](OC(C)=O)[C@]5(CC)C=CCN6CC[C@]43[C@@H]65)C2)C1 [VINCRISTINE]	1063	–	1900 nM	–	–	–	4300 nM	–	–	–	–	56 nM	–	930 nM	–	4.7	–	–	Activity [19]: inactive
COc1cc2c(c(OC)c1OC)-c1ccc(OC)c(=O)cc1[C@@H](NC(C)=O)CC2 [COLCHICINE]	–	–	–	–	–	–	–	–	–	–	–	–	–	–	–	–	50 nM	Active	Activity [20]: 36.19%; viability at 0.25 µM [22]: 19.2%; Activity [23]: 37.72%; Activity [24]: 6.93%
COc1ccc(/C=C/C(=O)c2ccccc2-c2cccc(F)c2)cc1O	0.03	8 nM	57 nM	490 nM	65 nM	16 nM	2 nM	13 nM	3.6	17 nM	Active	180 nM	10 nM	230 nM	18	16	11 nM	Active	Activity [25]: 965.6 mm3; Activity [26]: Non-toxic; Activity [27]: Active; Activity [28]: Active; Activity [29]: Dose-dependent effect; Activity [30]: 0.641 g; Activity [31]: Active; inhibition [32]: Active; Activity [33]: Active; Activity [34]: Active; Activity [35]: inactive; Activity [36]: Active; inhibition [37]: Active; Activity [38]: Active
